17 molecules from ChEMBL document CHEMBL4219216, “2-Aminoquinazolin-4(3H)-one based plasmepsin inhibitors with improved hydrophilicity and selectivity” (Bioorg Med Chem, 2018) can be followed below.

≈ marks a conversion by molar mass, not a printed value. Bounds are passed on as bounds.

Data set [1] addresses Plasmepsin II (Plasmodium falciparum, UniProt P46925). The experiment in a line: Inhibition of Plasmodium falciparum plasmepsin-2 using DABCYL-Glu-Arg-Nle-Phe-Leu-Ser-Phe-Pro-EDANS as substrate preincubated for 30 mins followed by substrate addition measured every 1 min within 8 to 15 mins by FRET assay. Put shortly:
(§1)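 Test compounds at 0.01-100 μM preincubated with enzyme in 0.1 M NaOAc pH 4.5, 10% glycerol, for 30 min at 37 °C. […] Fluorescence (Ex 336, Em 490 nm) read at 37 °C. Rate taken from the linear interval only. Triplicate experiments, IC50 from dose-response fit.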

Data set [2] concerns the target Plasmepsin I (Plasmodium falciparum, UniProt P39898). Nature of the data set: Inhibition of Plasmodium falciparum plasmepsin-1 using DABCYL-Glu-Arg-Nle-Phe-Leu-Ser-Phe-Pro-EDANS as substrate preincubated for 30 mins followed by substrate addition measured every 1 min within 8 to 15 mins by FRET assay. Put shortly:
as §1

The target of data set [3] is Plasmepsin 4 (Plasmodium falciparum, UniProt Q17SB2). Nature of the data set: Inhibition of Plasmodium falciparum plasmepsin 4 using DABCYL-Glu-Arg-Nle-Phe-Leu-Ser-Phe-Pro-EDANS as substrate preincubated for 30 mins followed by substrate addition measured every 1 min within 8 to 15 mins by FRET assay. Put shortly: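 Plm IV in 0.1 M NaOAc pH 4.5 with 10% glycerol; compounds tested at 0.01–100 μM, preincubated with enzyme 30 min at 37 °C. […] Fluorescence (Ex 336/Em 490 nm) read at 37 °C; rate taken from the linear interval. Triplicate; IC50 fitted from rates; pepstatin A control.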
Sequence of Plasmepsin 4 (Q17SB2 whole entry): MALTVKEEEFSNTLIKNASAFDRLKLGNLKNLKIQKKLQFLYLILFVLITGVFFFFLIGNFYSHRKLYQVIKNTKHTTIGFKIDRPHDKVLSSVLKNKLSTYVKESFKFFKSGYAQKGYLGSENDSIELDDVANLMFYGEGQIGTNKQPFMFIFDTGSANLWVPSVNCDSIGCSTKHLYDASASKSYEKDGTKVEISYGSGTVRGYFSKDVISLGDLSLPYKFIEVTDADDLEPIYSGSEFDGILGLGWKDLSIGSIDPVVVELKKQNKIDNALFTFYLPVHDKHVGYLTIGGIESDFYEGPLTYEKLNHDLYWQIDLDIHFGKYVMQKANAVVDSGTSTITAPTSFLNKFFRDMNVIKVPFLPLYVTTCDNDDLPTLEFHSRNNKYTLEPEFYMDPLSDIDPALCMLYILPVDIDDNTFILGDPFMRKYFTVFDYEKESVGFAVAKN

The nature of data set [4]: Solubility of the compound in Tris-buffer at pH 7.4 after 16 hrs by HPLC method. It is filed as physicochemical. The settings on record: for solubility at 16 h: Tris buffer, pH 7.4. Put shortly:
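A DMSO stock (≈10 mg/mL) was diluted 10 µL into 2 mL of 0.05 M TRIS pH 7.4 (0.5% DMSO final) and shaken 16 h at 25 °C. After filtering off the precipitate, the solution was quantified by reversed-phase HPLC (UV 210 or 254 nm) against a methanol-diluted ≈0.05 mg/mL standard. Working range ≈0.005-0.05 mg/mL.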

Data set [5] has as its target Cathepsin D (Homo sapiens, UniProt P07339). The experiment in a line: Inhibition of human cathepsin D using DABCYL-Glu-Arg-Nle-Phe-Leu-Ser-Phe-Pro-EDANS as substrate preincubated for 30 mins followed by substrate addition measured every 1 min within 8 to 15 mins by FRET assay.
The target of data set [6] is Plasmepsin I (Plasmodium falciparum) (UniProt P39898). The experiment in a line: Inhibition of Plasmodium falciparum plasmepsin-1 using DABCYL-Glu-Arg-Nle-Phe-Leu-Ser-Phe-Pro-EDANS as substrate preincubated for 30 mins followed by substrate addition measured every 1 min within 8 to 15 mins by FRET assay.
Sequence of Plasmepsin I (Plasmodium falciparum) (P39898 whole entry, looked up): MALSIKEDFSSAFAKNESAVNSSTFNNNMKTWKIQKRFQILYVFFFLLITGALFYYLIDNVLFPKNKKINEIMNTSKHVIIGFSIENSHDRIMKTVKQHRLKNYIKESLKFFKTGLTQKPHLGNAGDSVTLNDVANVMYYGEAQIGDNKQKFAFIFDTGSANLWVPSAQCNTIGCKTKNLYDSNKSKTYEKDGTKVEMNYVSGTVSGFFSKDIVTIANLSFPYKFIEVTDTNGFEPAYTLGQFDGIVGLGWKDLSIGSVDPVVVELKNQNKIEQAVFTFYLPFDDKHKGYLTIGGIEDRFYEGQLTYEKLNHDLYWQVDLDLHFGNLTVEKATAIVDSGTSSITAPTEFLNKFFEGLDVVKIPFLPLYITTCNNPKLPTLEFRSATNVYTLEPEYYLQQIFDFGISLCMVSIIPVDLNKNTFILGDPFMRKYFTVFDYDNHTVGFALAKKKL

Sequence of Plasmepsin II (P46925 whole entry): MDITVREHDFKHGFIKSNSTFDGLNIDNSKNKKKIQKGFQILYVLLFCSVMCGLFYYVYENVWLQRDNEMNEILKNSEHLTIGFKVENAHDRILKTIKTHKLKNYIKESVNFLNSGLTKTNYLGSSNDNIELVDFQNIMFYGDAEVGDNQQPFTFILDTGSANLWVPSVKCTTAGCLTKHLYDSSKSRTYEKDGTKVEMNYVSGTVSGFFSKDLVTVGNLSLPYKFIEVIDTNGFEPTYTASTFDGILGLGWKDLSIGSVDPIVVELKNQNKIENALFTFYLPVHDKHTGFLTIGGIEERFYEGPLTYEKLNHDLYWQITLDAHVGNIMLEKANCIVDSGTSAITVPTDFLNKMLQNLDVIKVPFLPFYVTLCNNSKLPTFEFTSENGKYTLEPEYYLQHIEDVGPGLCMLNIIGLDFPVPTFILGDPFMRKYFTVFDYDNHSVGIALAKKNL
Sequence of Plasmepsin I (P39898 whole entry): as the sequence (P39898 whole entry, looked up) above
Sequence of Cathepsin D (P07339 65-162 limits assumed): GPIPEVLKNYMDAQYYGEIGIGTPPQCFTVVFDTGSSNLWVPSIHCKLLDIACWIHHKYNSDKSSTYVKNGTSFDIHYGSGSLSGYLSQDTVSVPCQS
Sequence of Cathepsin D (P07339 169-412 limits assumed): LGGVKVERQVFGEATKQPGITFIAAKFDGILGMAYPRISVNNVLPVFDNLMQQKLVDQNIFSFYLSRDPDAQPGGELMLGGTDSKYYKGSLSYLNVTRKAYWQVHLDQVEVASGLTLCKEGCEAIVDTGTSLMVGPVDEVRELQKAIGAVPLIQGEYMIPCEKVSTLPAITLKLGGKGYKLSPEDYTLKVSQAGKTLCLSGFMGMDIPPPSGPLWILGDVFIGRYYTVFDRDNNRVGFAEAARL

For the molecule `CCCCCc1ccc(-c2cc(-c3ccc(C(=O)O)cc3)c3c(=O)n(CC4CCCO4)c(N)nc3c2)cc1` (racemic), the IC50 (in general, the midpoint of a concentration-inhibition curve) stood at 23 nM in data set [1], 2400 nM in data set [2], 45 nM in data set [3] and 29000 nM in data set [5]. The solubility (as a rule, the concentration that dissolves in the medium under given conditions) at 16 h in data set [4] was found to be 0.03 µg/mL (≈ 0.0586 µM).

For `CCCCCc1ccc(-c2ccc3c(=O)n(CC4CCCO4)c(N)nc3c2)cc1` (racemic), the IC50 turned out to be 75 nM in data set [1], 700 nM in data set [2], 92 nM in data set [3] and 3200 nM in data set [5].

Consider `Nc1nc2cc(-c3ccccc3)cc(-c3cccc(C(=O)O)c3)c2c(=O)n1CC1CCCO1` (racemic), for which the IC50 amounted to 500 nM in data set [1], 1000 nM in data set [2], 1500 nM in data set [3] and 98000 nM in data set [5].

With `CCCCCCCCc1cc(CCC(=O)O)c2c(=O)n(CC3CCCO3)c(N)nc2c1` (racemic), the IC50 in data set [1] was 22 nM; in data set [2], 20 nM; in data set [3], 110 nM; in data set [5] it was 430 nM.

On to `Nc1nc2cc(-c3ccc(CCCc4ccccc4)cc3)cc(CCC(=O)O)c2c(=O)n1CC1CCCO1` (racemic), for which the IC50 in data set [1] came to 80 nM; in data set [2] it was 740 nM; in data set [3], 30 nM; in data set [5], 13000 nM. In addition, in data set [4] (buffer, pH 7.4, 16 h), the solubility turned out to be 0.01 µg/mL (≈ 0.0195 µM).

Consider `Nc1cccc(-c2cc(-c3ccccc3)cc3nc(N)n(CC4CCCO4)c(=O)c23)c1` (racemic), for which the IC50 was 820 nM in data set [1], 2000 nM in data set [2], 1000 nM in data set [3] and 93000 nM in data set [5].

Turning to `Nc1nc2cc(-c3ccccc3)cc(-c3ccncc3)c2c(=O)n1CC1CCCO1` (racemic), the IC50 in data set [1] was 1000 nM; in data set [2] it was 5000 nM; in data set [3], 2400 nM; in data set [5], greater than 100000 nM.

In the case of `Nc1nc2cc(-c3ccccc3)cc(-c3ccc(C(=O)O)cc3)c2c(=O)n1CC1CCCO1` (racemic), the IC50 in data set [1] came to 330 nM; in data set [2], 3500 nM; in data set [3], 1400 nM; in data set [5] it was 100000 nM.

As to `Nc1nc2cc(-c3ccc(CCCc4ccccc4)cc3)ccc2c(=O)n1CC1CCCO1` (racemic), the IC50 was 700 nM in data set [1], 1300 nM in data set [2], 100 nM in data set [3] and greater than 100000 nM in data set [5].

`Nc1nc2cc(-c3ccccc3)cc(-c3cccnc3)c2c(=O)n1CC1CCCO1` (racemic): the IC50 came out at 480 nM in data set [1], 3000 nM in data set [2], 1500 nM in data set [3] and 71000 nM in data set [5].

In the case of `Nc1nc2cc(-c3ccccc3)cc(-c3ccc(C(=O)O)cc3)c2c(=O)n1C[C@@H]1CC[C@H](c2ccccc2)O1`, the IC50 turned out to be 280 nM in data set [1], 600 nM in data set [2], 500 nM in data set [3] and 20000 nM in data set [5].

In turn, `Oc1ccc(/C=C/c2cc(O)cc(O)c2)cc1` [RESVERATROL] came in with an IC50 in data set [5] of 138000 nM.

`Nc1nc2cc(-c3ccc(CCCc4ccccc4)cc3)ccc2c(=O)n1C[C@@H]1CC[C@H](c2ccccc2)O1`: it took 130 nM to reach half-maximal inhibition in data set [3] (IC50). The molecule further displayed a solubility at 16 h in data set [4] of less than 0.01 µg/mL.

As for `CCCCCc1ccc(-c2cc(CCC(=O)O)c3c(=O)n(CC4CCCO4)c(N)nc3c2)cc1` (racemic), the IC50 in data set [1] is 27 nM; in data set [2], 50 nM; in data set [3] it was 42 nM; in data set [5], 21000 nM. Also, in data set [4], the solubility at 16 h was 0.1 µg/mL (≈ 0.216 µM).

`NC(=O)c1ccc(-c2cc(-c3ccccc3)cc3nc(N)n(CC4CCCO4)c(=O)c23)cc1` (racemic): the IC50 in data set [1] is 600 nM; in data set [2] it was 3400 nM; in data set [3] it was 2500 nM; in data set [5] it was greater than 100000 nM.

As for `CCCCCc1ccc(-c2ccc3c(=O)n(C[C@@H]4CC[C@H](c5ccccc5)O4)c(N)nc3c2)cc1`, in data set [3], the IC50 came out at 100 nM. Also, in data set [4], the solubility at 16 h was less than 0.01 µg/mL.

With `CC(C)CC(=O)N[C@H](C(=O)N[C@H](C(=O)N[C@@H](CC(C)C)[C@@H](O)CC(=O)N[C@@H](C)C(=O)N[C@@H](CC(C)C)[C@@H](O)CC(=O)O)C(C)C)C(C)C` [PEPSTATIN], the IC50 in data set [2] is 0.42 nM; in data set [3] it was 0.3 nM; in data set [6], 0.42 nM.
